This passage reports Activity results from ChEMBL document CHEMBL4665633, “Cereblon versus VHL: Hijacking E3 ligases against each other using PROTACs” (Bioorg Med Chem, 2019).

The structures appear in SMILES notation. Calls of active or inactive are those of the source. The rule behind the calls is not given here.

Common to all, as to type: cell-based
Test [1] addresses T1, Protein cereblon/von Hippel-Lindau disease tumor suppressor (Homo sapiens, UniProt P40337+Q96SW2). The test can be described thus: Protac activity at VHL/CRBN in human HeLa cells assessed as reduction in CRBN protein level at 10 nM after 4 hrs by Western blot analysis. The procedure, abridged:
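HeLa cells (ATCC; DMEM, 10% FBS, pen/strep, L-glutamine; 37 °C, 5% CO2; ≤30 passages; mycoplasma-tested) are seeded at 5 × 10⁵ per well overnight, then treated for 4 h with 0.1% v/v DMSO final. Lysis is in RIPA with protease inhibitors and benzonase, and equal protein (Bradford) is loaded. CRBN is immunoblotted, normalized to β-tubulin and expressed as % of mean DMSO vehicle.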
(In general: Immunoblotting shows a protein as a band on a membrane.)

Test [2] addresses T1, Protein cereblon/von Hippel-Lindau disease tumor suppressor. The test can be described thus: Protac activity at VHL/CRBN in HEK293 cells assessed as pVHL30 protein abundance at 1 uM after 1 hr by Western blot analysis relative to DMSO. In a few lines:
(§1)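 HEK293 cells (DMEM, 10% FBS, penicillin/streptomycin, L-glutamine; 37 °C, 5% CO2; ≤30 passages) seeded at 1 × 10⁶ per well overnight, then treated with compound at 0.1% v/v final DMSO. Cells were lysed in RIPA with protease inhibitors and benzonase, then clarified. Equal Bradford-quantified protein was immunoblotted for CRBN/VHL. Bands were normalised to β-tubulin and expressed as % of mean 0.1% DMSO vehicle.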

The target is the same in test [3]. Kind of test: Protac activity at VHL/CRBN in human HeLa cells assessed as pVHL19 protein abundance at 1000 nM after 4 hrs by Western blot analysis relative to DMSO. The procedure, abridged:
(§2)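 HeLa cells (5 × 10⁵, DMEM + 10% FBS, 37 °C, 5% CO₂, ≤30 passages) seeded overnight, then treated 4 h with compound at single or graded concentrations (0.1% v/v DMSO final). RIPA lysates equalised by Bradford; SDS-PAGE and anti-CRBN/anti-VHL immunoblots; bands normalised to β-tubulin and expressed as % of mean DMSO vehicle. DC₅₀ from fit of band intensity versus log[concentration].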

Test [4] has the same target. Kind of test: Protac activity at VHL/CRBN in human HeLa cells assessed as pVHL30 protein abundance at 50 nM after 4 hrs by Western blot analysis relative to DMSO. The procedure, abridged:
as §2

The target is the same in test [5]. Kind of test: Protac activity at VHL/CRBN in human HeLa cells assessed as CRBN protein abundance at 1 uM after 24 hrs by Western blot analysis relative to DMSO. In a few lines: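 HeLa cells seeded overnight, then exposed to 1 µM compound (0.1% v/v DMSO final) over a time course. Cells were DPBS-washed and RIPA-lysed with protease inhibitors and benzonase; equal protein was loaded. Immunoblots for CRBN and VHL isoforms were quantified against β-tubulin and reported relative to the averaged 0.1% DMSO vehicle.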

For test [6] the target is unchanged. The test can be described thus: Protac activity at VHL/CRBN in HEK293 cells assessed as CRBN protein abundance at 10000 nM after 4 hrs by Western blot analysis relative to DMSO. In a few lines: as §1
The target is the same in test [7]. The test can be described thus: Protac activity at VHL/CRBN in human HeLa cells assessed as CRBN protein abundance at 10 nM after 4 hrs by Western blot analysis relative to DMSO. The procedure, abridged:
as §2

Test [8] shares this target. Kind of test: Protac activity at VHL/CRBN in HEK293 cells assessed as pVHL30 protein abundance at 1 uM after 8 hrs by Western blot analysis relative to DMSO. The procedure, abridged:
as §1

Test [9] has the same target. Kind of test: Protac activity at VHL/CRBN in human HeLa cells assessed as CRBN protein abundance at 10000 nM after 4 hrs by Western blot analysis relative to DMSO. In a few lines: as §2
The target is the same in test [10]. Kind of test: Protac activity at VHL/CRBN in HEK293 cells assessed as pVHL19 protein abundance at 1 uM after 1 hr by Western blot analysis relative to DMSO. The procedure, abridged:
as §1

T1 sequence (P40337 whole entry, looked up): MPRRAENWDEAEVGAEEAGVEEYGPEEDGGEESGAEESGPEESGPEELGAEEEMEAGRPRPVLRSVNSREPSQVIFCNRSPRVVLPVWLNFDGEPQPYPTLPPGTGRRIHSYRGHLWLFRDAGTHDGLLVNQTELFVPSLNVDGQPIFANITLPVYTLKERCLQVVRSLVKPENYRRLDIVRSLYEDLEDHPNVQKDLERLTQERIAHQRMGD
T1 sequence (Q96SW2 whole entry, looked up): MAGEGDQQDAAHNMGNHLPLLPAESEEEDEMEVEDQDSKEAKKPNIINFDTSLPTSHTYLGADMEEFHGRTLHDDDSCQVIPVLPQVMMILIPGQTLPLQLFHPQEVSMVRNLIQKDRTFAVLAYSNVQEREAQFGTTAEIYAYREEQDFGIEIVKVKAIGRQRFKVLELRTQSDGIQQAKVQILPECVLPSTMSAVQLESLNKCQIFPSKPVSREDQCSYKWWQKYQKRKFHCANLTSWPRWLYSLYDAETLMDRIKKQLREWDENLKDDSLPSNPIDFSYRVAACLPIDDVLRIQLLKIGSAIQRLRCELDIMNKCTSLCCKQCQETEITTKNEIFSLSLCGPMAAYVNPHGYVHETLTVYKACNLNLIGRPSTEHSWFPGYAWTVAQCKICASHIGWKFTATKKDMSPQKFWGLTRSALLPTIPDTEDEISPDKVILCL

Consider `Cc1ncsc1-c1ccc(CNC(=O)[C@@H]2C[C@@H](O)CN2C(=O)[C@@H](NC(=O)COCCCCCOCCOCCCCCOCC(=O)NCCNc2cccc3c2C(=O)N(C2CCC(=O)NC2=O)C3=O)C(C)(C)C)cc1` (stereo not given in full), for which the outcome in [1] was inactive. In addition, the Activity was 88% in test [2]; 110% in [3]; 79% in test [4]; 13% in test [5]; 66% in [6]; 81% in test [7]. Besides, the results for the Activity in test [8], in [9] and in test [10] were 101%, 86% and 98%, respectively.
